From ChEMBL document CHEMBL1156199, “Synthesis of new acridone derivatives, inhibitors of NS3 helicase, which efficiently and specifically inhibit subgenomic HCV replication” (J Med Chem, 2010)
Activity calls are given as the source filed them. The calls are words filed in the database; no cut-off is given here.

How the values were obtained:
Hepatitis C virus [1] = assay: Antiviral activity against HCV 1b infected in human HuH7 cells assessed as inhibition of viral RNA replication after 4 days by replicon assay; type: functional, organism-based, Hepacivirus hominis; details: genotype 1b, Huh-7, 96 h
How it was run: (§1)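 Huh-7 cells carrying genotype 1b subgenomic replicon; compounds in DMSO tested from 1 to 200 μM or 1 μM to 1 mM depending on solubility; luminescence-based replicon RNA amplification assay; EC50 = concentration reducing luminescence by 50%.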

[2] = test system: NS3 helicase (Hepatitis C virus genotype 1a); assay: Inhibition of HCV 1a NS3 helicase by fluorimetry
[3] = Cytotoxicity against human HuH7 cells after3 days by XTT assay
[4] = Therapeutic index, ratio of CC50 for human HuH7 cells to EC50 for HCV 1b; type: cell-based, Huh-7; details: read-out: Ratio CC50/EC50
How it was run: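 Therapeutic index calculated as CC50 (XTT, replicon-bearing Huh-7 cells) divided by EC50 (luminescence replicon assay, genotype 1b).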

Nucleic Acid [5] = assay: Binding affinity to […] assessed as inhibition of ethidium bromide DNA intercalation by gel migration retardation assay; type: nucleic-acid assay; details: Hepacivirus hominis
How it was run: (§2)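 dsNA gel migration retardation assay on dsDNA: compound (100 or 500 μM) incubated with dsDNA, ethidium bromide staining; intercalation read as partial or total loss of the dsDNA band; DMSO as negative and epidoxorubicin as positive control.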

Nucleic Acid [6] = assay: Binding affinity to […] assessed as inhibition of ethidium bromide DNA intercalation at 100 uM by gel migration retardation assay; type: nucleic-acid assay; details: Hepacivirus hominis; how it was run: as §2
[7] = Inhibition of HCV NS3 helicase in presence of 2.5 mM ATP; parameters: species or system Hepacivirus hominis
[8] = Inhibition of HCV NS3 helicase in presence of 1.5 mM ATP; parameters: species or system Hepacivirus hominis
Hepatitis C virus [9] = assay: Antiviral activity against HCV 1b infected in human HuH7 cells assessed as inhibition of viral RNA replication at 2.7 uM after 4 days by replicon assay; type: functional, Hepacivirus hominis; details: genotype 1b, Huh-7, 96 h; how it was run: as §1
[10] = Inhibition of HCV NS3 helicase in presence of 0.5 mM ATP; parameters: species or system Hepacivirus hominis
Nucleic Acid [11] = assay: Binding affinity to HCV dsRNA assessed as inhibition of ethidium bromide RNA intercalation by gel migration retardation assay; type: nucleic-acid assay; details: Hepacivirus hominis
How it was run: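 dsRNA gel migration retardation assay: compound incubated with dsRNA, ethidium bromide staining; intercalation read as partial or total disappearance of the dsRNA band; DMSO and epidoxorubicin controls.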

[12] = Inhibition of HCV 3a NS3 helicase by fluorimetry; parameters: species or system Hepatitis C virus subtype 3a
How it was run: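 Fluorometric helicase unwinding assay with a dsDNA substrate at 37 °C; NS3 helicase domain (genotype […], from patient-derived RNA) expressed in baculovirus and purified from insect cells, used at 50 nM; IC50 = concentration reducing helicase activity by 50%, relative to DMSO control.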

Hepatitis C virus [13] = assay: Antiviral activity against HCV 1b infected in mutant human HuH7 cells assessed as inhibition of viral RNA replication after 4 days by replicon assay; type: functional, organism-based, Hepacivirus hominis; details: genotype 1b, Huh-7, 96 h
Hepatitis C virus [14] = assay: Antiviral activity against HCV 1b infected in human HuH7 cells assessed as inhibition of viral RNA replication at 10 uM after 4 days by replicon assay; type: functional, Hepacivirus hominis; details: genotype 1b, Huh-7, 168 h, in the assay text read “after 7 days” for “after 4 days”
How it was run: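 Huh-7 cells with genotype 1b subgenomic replicon seeded at 4 × 10⁵ per dish in DMEM, grown 7 days with 0, 1, 10 or 100 μM compound; 5 μg total RNA reverse transcribed (3UTR, oligo(dT)15, random hexamer primers), equal cDNA used for real-time PCR (45 cycles, 56 °C annealing) to quantify replicon RNA.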

Hepatitis C virus [15] = assay: Antiviral activity against HCV 1b infected in human HuH7 cells assessed as inhibition of viral RNA replication at 5.8 uM after 4 days by replicon assay; type: functional, Hepacivirus hominis; details: genotype 1b, Huh-7, 96 h; how it was run: as §1

SMILES | EC50 (Hepatitis C virus [1]) | IC50 [2] | CC50 at 72 h [3] | selectivity ratio [4] | also measured
O=C(Nc1ccncc1)c1cccc2c(=O)c3cccc(OCc4ccccc4)c3[nH]c12 | > 100 µM | 8 µM | > 100 µM |  | 
COc1cccc2c(=O)c3cccc(C(=O)Nc4cccnc4)c3[nH]c12 | 3.5 µM | 20.6 µM | > 100 µM | > 28 | Activity (Nucleic Acid [5]): Active; Activity (Nucleic Acid [6]): Active
COc1cccc2c(=O)c3cc(F)cc(C(=O)Nc4cc(Cl)ccn4)c3[nH]c12 | > 100 µM | 46.3 µM | > 100 µM |  | 
COc1cccc2c(=O)c3cc(F)cc(C(=O)Nc4ccccn4)c3[nH]c12 |  | 4.7 µM | > 100 µM |  | IC50 [7]: 5.1 µM; IC50 [8]: 4.7 µM; inhibition at 2.7 µM (Hepatitis C virus [9]): 30%; IC50 [10]: 6.5 µM
COc1cccc2c(=O)c3cc(Cl)cc(C(=O)Nc4ccccn4)c3[nH]c12 | 5 µM | 64.7 µM | 15.8 µM | 3.2 | Activity (Nucleic Acid [11]): inactive
COc1cccc2c(=O)c3cc(Cl)cc(C(=O)Nc4cccnc4)c3[nH]c12 | 0.96 µM | 54.6 µM | 19.3 µM | 20.1 | 
NC(=O)c1ncn([C@@H]2O[C@H](CO)[C@@H](O)[C@H]2O)n1 [RIBAVIRIN] | 17.6 µM |  | 1060 µM | 60.2 | 
COc1cccc2c(=O)c3cccc(C(=O)Nc4ccccn4)c3[nH]c12 | 2.3 µM | 6.2 µM | 2.5 µM | 1.1 | Activity (Nucleic Acid [5]): Active
COc1cccc2c(=O)c3cc(F)cc(C(=O)Nc4cccnc4)c3[nH]c12 | 0.98 µM | 8.6 µM | > 1000 µM | > 1000 | IC50 [7]: 9.9 µM; IC50 [8]: 8.6 µM; IC50 [12]: 7.3 µM; EC50 (Hepatitis C virus [13]): 251 µM; inhibition at 10 µM (Hepatitis C virus [14]): 85%; IC50 [10]: 10.9 µM
[N-]=[N+]=N[C@]1(CO)O[C@@H](n2ccc(N)nc2=O)[C@H](O)[C@@H]1O [4'-AZIDOCYTIDINE] |  |  | > 200 µM | > 143 | 
COc1cccc2c(=O)c3cccc(C(=O)Nc4cc(Cl)ccn4)c3[nH]c12 |  | 35.8 µM | 171 µM |  | inhibition at 5.8 µM (Hepatitis C virus [15]): 30%
COc1cc(NC(=O)c2cccc3c(=O)c4cccc(OC)c4[nH]c23)cc(OC)c1OC | 203 µM | 751 µM | > 500 µM | > 2.5 | 
COc1cccc2c(=O)c3cc(Cl)cc(C(=O)Nc4cc(Cl)ccn4)c3[nH]c12 | > 100 µM | 1.5 µM | > 100 µM |  | IC50 [7]: 1.1 µM; IC50 [8]: 1.5 µM; IC50 [10]: 1.1 µM
